{"source": "ChEMBL document CHEMBL3603816", "about": "“Synthetic Small Molecules Derived from Natural Vitamin K Homologues that Induce Selective Neuronal Differentiation of Neuronal Progenitor Cells” (2015)", "key": {"Neuronal progenitor cell [1]": {"test_system": "Neuronal progenitor cell", "test": "Induction of neuronal differentiation in mouse neuronal progenitor cells assessed as expression of Gfap at 1 uM treated for every second day for 4 days by immunofluorescence staining method", "format": "functional", "how_it_was_run": "(§1)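 Neural stem/progenitor cells dissociated from embryonic day 14 mouse cerebrum. Cultured 24 h after seeding, then given 1 μM analogue every second day for 4 days. Immunofluorescence with Map2 (neurons, red) and Gfap (astrocytes, green), nuclei counterstained with DAPI. Imaged by confocal laser microscopy; the legend states staining after 48 h.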"}, "Neuronal progenitor cell [2]": {"test_system": "Neuronal progenitor cell", "test": "Induction of neuronal differentiation in mouse neuronal progenitor cells assessed as expression of Map2 at 1 uM treated for every second day for 4 days by immunofluorescence staining method", "format": "functional", "how_it_was_run": "as §1"}, "Neuronal progenitor cell [3]": {"test_system": "Neuronal progenitor cell", "test": "Induction of neuronal differentiation in mouse neuronal progenitor cells assessed as relative ratio of expression of Map2/Gfap mRNA at 1 uM treated for every second day for 4 days by RT-PCR analysis", "format": "functional", "how_it_was_run": "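E14 mouse cerebral progenitor cells, cultured 24 h, then treated with 1.0 × 10−6 M compound or ethanol for 4 days. mRNA extracted; Map2, Gfap and β-actin levels quantitated by real-time PCR, and the Map2/Gfap ratio calculated. Means of three independent experiments ± SD. Dunnett's t-test versus EtOH.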"}, "[4]": {"test": "Induction of neuronal differentiation in mouse neuronal progenitor cells assessed as expression of Map2 at 1 uM treated for every second day for 4 days by real-time PCR method relative to control"}}, "note": "The source made the active and inactive calls. The calls are words filed in the database; no cut-off is given here."}
{"smiles": "C/C(=C\\CO)CC/C=C(\\C)Cc1cccc2ccccc12", "values": [{"measurement": "Activity", "setting": "Neuronal progenitor cell [1]", "result": "inactive"}, {"measurement": "Activity", "setting": "Neuronal progenitor cell [2]", "result": "Active"}]}
{"smiles": "CC(C)=CCC/C(C)=C/CC/C(C)=C/CC1=C(C)C(=O)c2ccccc2C1=O", "values": [{"measurement": "Activity", "setting": "Neuronal progenitor cell [3]", "result": "Active"}]}
{"smiles": "CC1=C(C/C=C(\\C)CC/C=C(\\C)Cc2cccc3ccccc23)C(=O)c2ccccc2C1=O", "values": [{"measurement": "Activity", "setting": "Neuronal progenitor cell [1]", "result": "inactive"}, {"measurement": "Activity", "setting": "Neuronal progenitor cell [2]", "result": "Active"}, {"measurement": "fold change (FC)", "setting": "[4]", "result": 1.5}]}
{"smiles": "C/C(=C\\CO)CC/C=C(\\C)Cc1ccc2ccccc2c1", "values": [{"measurement": "Activity", "setting": "Neuronal progenitor cell [1]", "result": "inactive"}, {"measurement": "Activity", "setting": "Neuronal progenitor cell [2]", "result": "Active"}]}
{"smiles": "CC1=C(C/C=C(\\C)CC/C=C(\\C)CC/C=C(\\C)Cc2ccc(-c3ccccc3)cc2)C(=O)c2ccccc2C1=O", "values": [{"measurement": "Activity", "setting": "Neuronal progenitor cell [1]", "result": "inactive"}, {"measurement": "Activity", "setting": "Neuronal progenitor cell [2]", "result": "Active"}, {"measurement": "fold change (FC)", "setting": "[4]", "result": 1.5}]}
{"smiles": "CC1=C(C/C=C(\\C)CC/C=C(\\C)CC/C=C(\\C)Cc2ccccc2)C(=O)c2ccccc2C1=O", "values": [{"measurement": "Activity", "setting": "Neuronal progenitor cell [1]", "result": "inactive"}, {"measurement": "Activity", "setting": "Neuronal progenitor cell [2]", "result": "Active"}, {"measurement": "fold change (FC)", "setting": "[4]", "result": 1.5}]}
{"smiles": "C/C(=C\\CO)CC/C=C(\\C)Cc1ccccc1", "values": [{"measurement": "Activity", "setting": "Neuronal progenitor cell [1]", "result": "inactive"}, {"measurement": "Activity", "setting": "Neuronal progenitor cell [2]", "result": "Active"}]}
{"smiles": "CC1=C(C/C=C(\\C)CC/C=C(\\C)Cc2cccc(C)c2)C(=O)c2ccccc2C1=O", "values": [{"measurement": "Activity", "setting": "Neuronal progenitor cell [1]", "result": "inactive"}, {"measurement": "Activity", "setting": "Neuronal progenitor cell [2]", "result": "Active"}, {"measurement": "fold change (FC)", "setting": "[4]", "result": 1.5}]}
{"smiles": "CC1=C(C/C=C(\\C)CC/C=C(\\C)CC/C=C(\\C)Cc2cccc(C)c2)C(=O)c2ccccc2C1=O", "values": [{"measurement": "Activity", "setting": "Neuronal progenitor cell [1]", "result": "inactive"}, {"measurement": "Activity", "setting": "Neuronal progenitor cell [2]", "result": "Active"}, {"measurement": "fold change (FC)", "setting": "[4]", "result": 1.5}, {"measurement": "Activity", "setting": "Neuronal progenitor cell [3]", "result": "Active"}]}
{"smiles": "C/C(=C\\CO)CC/C=C(\\C)Cc1cccc(C)c1", "values": [{"measurement": "Activity", "setting": "Neuronal progenitor cell [1]", "result": "inactive"}, {"measurement": "Activity", "setting": "Neuronal progenitor cell [2]", "result": "Active"}]}
{"smiles": "CC1=C(C/C=C(\\C)CC/C=C(\\C)CC/C=C(\\C)Cc2ccc3ccccc3c2)C(=O)c2ccccc2C1=O", "values": [{"measurement": "Activity", "setting": "Neuronal progenitor cell [1]", "result": "inactive"}, {"measurement": "Activity", "setting": "Neuronal progenitor cell [2]", "result": "Active"}, {"measurement": "fold change (FC)", "setting": "[4]", "result": 1.5}]}
{"smiles": "C/C(=C\\CO)CC/C=C(\\C)CC/C=C(\\C)Cc1ccccc1", "values": [{"measurement": "Activity", "setting": "Neuronal progenitor cell [1]", "result": "inactive"}, {"measurement": "Activity", "setting": "Neuronal progenitor cell [2]", "result": "Active"}]}
{"smiles": "CC1=C(C/C=C(\\C)CC/C=C(\\C)CC/C=C(\\C)Cc2cccc3ccccc23)C(=O)c2ccccc2C1=O", "values": [{"measurement": "Activity", "setting": "Neuronal progenitor cell [1]", "result": "inactive"}, {"measurement": "Activity", "setting": "Neuronal progenitor cell [2]", "result": "Active"}, {"measurement": "fold change (FC)", "setting": "[4]", "result": 1.5}]}
{"smiles": "CC(C)=CCC/C(C)=C/CC1=C(C)C(=O)c2ccccc2C1=O", "values": [{"measurement": "Activity", "setting": "Neuronal progenitor cell [3]", "result": "Active"}]}
{"smiles": "C/C(=C\\CO)CC/C=C(\\C)CC/C=C(\\C)Cc1ccc2ccccc2c1", "values": [{"measurement": "Activity", "setting": "Neuronal progenitor cell [1]", "result": "inactive"}, {"measurement": "Activity", "setting": "Neuronal progenitor cell [2]", "result": "Active"}]}
{"smiles": "CC1=C(C/C=C(\\C)CC/C=C(\\C)Cc2ccc3ccccc3c2)C(=O)c2ccccc2C1=O", "values": [{"measurement": "Activity", "setting": "Neuronal progenitor cell [1]", "result": "inactive"}, {"measurement": "Activity", "setting": "Neuronal progenitor cell [2]", "result": "inactive"}, {"measurement": "fold change (FC)", "setting": "[4]", "result": 1.5}]}
{"smiles": "C/C(=C\\CO)CC/C=C(\\C)CC/C=C(\\C)Cc1cccc(C)c1", "values": [{"measurement": "Activity", "setting": "Neuronal progenitor cell [1]", "result": "inactive"}, {"measurement": "Activity", "setting": "Neuronal progenitor cell [2]", "result": "Active"}]}
{"smiles": "C/C(=C\\CO)CC/C=C(\\C)CC/C=C(\\C)Cc1ccc(-c2ccccc2)cc1", "values": [{"measurement": "Activity", "setting": "Neuronal progenitor cell [1]", "result": "inactive"}, {"measurement": "Activity", "setting": "Neuronal progenitor cell [2]", "result": "Active"}]}
{"smiles": "CC1=C(C/C=C(\\C)CC/C=C(\\C)Cc2ccccc2)C(=O)c2ccccc2C1=O", "values": [{"measurement": "Activity", "setting": "Neuronal progenitor cell [1]", "result": "inactive"}, {"measurement": "Activity", "setting": "Neuronal progenitor cell [2]", "result": "Active"}, {"measurement": "fold change (FC)", "setting": "[4]", "result": 1.5}]}
{"smiles": "C/C(=C\\CO)CC/C=C(\\C)Cc1ccc(-c2ccccc2)cc1", "values": [{"measurement": "Activity", "setting": "Neuronal progenitor cell [1]", "result": "inactive"}, {"measurement": "Activity", "setting": "Neuronal progenitor cell [2]", "result": "Active"}]}
{"smiles": "CC1=C(C/C=C(\\C)CC/C=C(\\C)Cc2ccc(-c3ccccc3)cc2)C(=O)c2ccccc2C1=O", "values": [{"measurement": "Activity", "setting": "Neuronal progenitor cell [1]", "result": "inactive"}, {"measurement": "Activity", "setting": "Neuronal progenitor cell [2]", "result": "Active"}, {"measurement": "fold change (FC)", "setting": "[4]", "result": 1.5}]}
{"smiles": "C/C(=C\\CO)CC/C=C(\\C)CC/C=C(\\C)Cc1cccc2ccccc12", "values": [{"measurement": "Activity", "setting": "Neuronal progenitor cell [1]", "result": "inactive"}, {"measurement": "Activity", "setting": "Neuronal progenitor cell [2]", "result": "Active"}]}
